In ChEMBL document CHEMBL3045579, “Herbicidal activity of cineole derivatives” (2010):

Assays:
Type in all cases: functional
Lolium rigidum [1] = test: Pre-emergence herbicidal activity against Lolium rigidum seeds assessed as shoot length at 0.1 mol/l at 25 degC after 72 hr by filter paper bioassay relative to control
In short: (§1)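 Seeds on sterile filter paper wetted with 1 mL aqueous solution containing 3.4 × 10^-4 g mL^-1 Tween 80. Eucalyptus oil tested at 0.0154 g mL^-1, giving about 0.1 mol L^-1 1,8-cineole. Dishes sealed and kept flat. 10 seeds/dish, 5 dishes. Incubated 72 h at 25 °C under 135–195 μE m^-2 s^-1 light. Germination, root length or shoot length compared with control.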

Radish [2] = test: Pre-emergence herbicidal activity against Raphanus sativus var.Long scarlet (radish) seeds assessed as concentration required to suppress shoot growth at 25 degC after 72 hr by filter paper bioassay
In short: (§2)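 Two seed-plate formats. Filter paper: sterile paper wetted with 1 mL aqueous solution containing 3.4 × 10^-4 g mL^-1 Tween 80, dish sealed and flat. 10 seeds/dish, 5 dishes per concentration. Incubated 72 h at 25 °C under light. Threshold taken by one-way ANOVA at P = 0.05.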

Radish [3] = test: Pre-emergence herbicidal activity against Raphanus sativus var.Long scarlet (radish) seeds assessed as shoot length at 0.1 mol/l at 25 degC after 72 hr by filter paper bioassay relative to control; in short: as §1
Radish [4] = test: Pre-emergence herbicidal activity against Raphanus sativus var.Long scarlet (radish) seeds assessed as root length at 0.1 mol/l at 25 degC after 72 hr by filter paper bioassay relative to control; in short: as §1
Lolium rigidum [5] = test: Pre-emergence herbicidal activity against Lolium rigidum seeds assessed as seed germination at 0.1 mol/l at 25 degC after 72 hr by filter paper bioassay relative to control; in short: as §1
Radish [6] = test: Pre-emergence herbicidal activity against Raphanus sativus var.Long scarlet (radish) seeds assessed as concentration required to suppress root growth at 25 degC after 72 hr by filter paper bioassay; in short: as §2
Radish [7] = test: Pre-emergence herbicidal activity against Raphanus sativus var.Long scarlet (radish) seeds assessed as concentration required to suppress seed germination at 25 degC after 72 hr by filter paper bioassay; in short: as §2
Lolium rigidum [8] = test: Pre-emergence herbicidal activity against Lolium rigidum seeds assessed as concentration required to suppress root growth at 25 degC after 72 hr by filter paper bioassay; in short: as §2
Radish [9] = test: Pre-emergence herbicidal activity against Raphanus sativus var.Long scarlet (radish) seeds assessed as seed germination at 0.1 mol/l at 25 degC after 72 hr by filter paper bioassay relative to control; in short: as §1
Lolium rigidum [10] = test: Pre-emergence herbicidal activity against Lolium rigidum seeds assessed as concentration required to suppress shoot growth at 25 degC after 72 hr by filter paper bioassay; in short: as §2
Lolium rigidum [11] = test: Pre-emergence herbicidal activity against Lolium rigidum seeds assessed as root length at 0.1 mol/l at 25 degC after 72 hr by filter paper bioassay relative to control; in short: as §1
Lolium rigidum [12] = test: Pre-emergence herbicidal activity against Lolium rigidum seeds assessed as concentration required to suppress seed germination at 25 degC after 72 hr by filter paper bioassay; in short: as §2

Compound: CC12CCC(CC1)C(C)(C)O2 [EUCALYPTOL]
- Activity (Lolium rigidum [1]): 28.4%
- Activity (Radish [2]): 1 mol/L
- Activity (Radish [3]): 64.7%
- Activity (Radish [4]): 37.1%
- Activity (Lolium rigidum [5]): 30.2%
- Activity (Radish [6]): 1 mol/L
- Activity (Radish [7]): 0.1 mol/L
- Activity (Lolium rigidum [8]): 0.1 mol/L
- Activity (Radish [9]): 34.1%
- Activity (Lolium rigidum [10]): 0.1 mol/L
- Activity (Lolium rigidum [11]): 22.4%
- Activity (Lolium rigidum [12]): 0.1 mol/L
